# Source: ChEMBL document CHEMBL4130613, “Identification and Proposed Relative and Absolute Configurations of Niphimycins C-E from the Marine-Derived Streptomyces sp. IMB7-145 by Genomic Analysis” (J Nat Prod, 2018)
# Active and inactive are the calls of the source. The rule behind the calls is not given here.
# Experiments:
# Providencia rettgeri = test: Antibacterial activity against Providencia rettgeri ATCC 31052 after 18 hrs by agar dilution method; format: functional; conditions: ATCC 31052, 18 h
# [1] = system: Acinetobacter calcoaceticus; test: Antibacterial activity against Acinetobacter calcoaceticus ATCC 19606 after 18 hrs by agar dilution method; format: functional; conditions: ATCC 19606, 18 h
# Candida albicans = test: Antifungal activity against Candida albicans ATCC 10231 after 18 hrs by agar dilution method; format: functional; conditions: ATCC 10231, 18 h
# Staphylococcus aureus [2] = test: Antibacterial activity against methicillin-resistant Staphylococcus aureus ATCC 33591 after 18 hrs by agar dilution method; format: functional
# Enterobacter cloacae = test: Antibacterial activity against Enterobacter cloacae ATCC 43560 after 18 hrs by agar dilution method; format: functional; conditions: ATCC 43560, 18 h
# Morganella morganii = test: Antibacterial activity against Morganella morganii ATCC 25830 after 18 hrs by agar dilution method; format: functional; conditions: ATCC 25830, 18 h
# Pseudomonas aeruginosa [3] = test: Antibacterial activity against Pseudomonas aeruginosa 12-16 after 18 hrs by agar dilution method; format: functional; conditions: 12-16, 18 h
# Enterococcus faecalis [4] = test: Antibacterial activity against vancomycin-resistant Enterococcus faecalis 09-9 after 18 hrs by agar dilution method; format: functional
# Enterococcus faecium [5] = test: Antibacterial activity against vancomycin-resistant Enterococcus faecium 12-1 after 18 hrs by agar dilution method; format: functional
# Proteus mirabilis = test: Antibacterial activity against Proteus mirabilis 12-6 after 18 hrs by agar dilution method; format: functional; conditions: 12-6, 18 h
# Escherichia coli [6] = test: Antibacterial activity against extended-spectrum beta-lactamase-negative Escherichia coli 12-14 after 18 hrs by agar dilution method; format: functional; conditions: 12-14, 18 h
# [7] = system: Stenotrophomonas maltophilia; test: Antibacterial activity against Stenotrophomonas maltophilia ATCC 13636 after 18 hrs by agar dilution method; format: functional; conditions: ATCC 13636, 18 h
# Staphylococcus aureus [8] = test: Antibacterial activity against methicillin-resistant Staphylococcus aureus 12-33 after 18 hrs by agar dilution method; format: functional
# Enterococcus faecalis [9] = test: Antibacterial activity against vancomycin-resistant Enterococcus faecalis ATCC 51299 after 18 hrs by agar dilution method; format: functional
# Pseudomonas aeruginosa [10] = test: Antibacterial activity against Pseudomonas aeruginosa ATCC 27853 after 18 hrs by agar dilution method; format: functional; conditions: ATCC 27853, 18 h
# Klebsiella pneumoniae [11] = test: Antibacterial activity against extended-spectrum beta-lactamase-positive Klebsiella pneumoniae 12-8 after 18 hrs by agar dilution method; format: functional; conditions: 12-8, 18 h
# Klebsiella aerogenes = test: Antibacterial activity against Enterobacter aerogenes ATCC 13048 after 18 hrs by agar dilution method; format: functional; conditions: ATCC 13048, 18 h
# Citrobacter freundii = test: Antibacterial activity against Citrobacter freundii ATCC 43864 after 18 hrs by agar dilution method; format: functional; conditions: ATCC 43864, 18 h
# Pseudomonas aeruginosa [12] = test: Antibacterial activity against Pseudomonas aeruginosa PAO1 after 18 hrs by agar dilution method; format: functional; conditions: PAO1, 18 h
# Escherichia coli [13] = test: Antibacterial activity against extended-spectrum beta-lactamase-negative Escherichia coli 1515 after 18 hrs by agar dilution method; format: functional; conditions: Escherichia coli, 1515, 18 h
# Proteus vulgaris = test: Antibacterial activity against Proteus vulgaris ATCC 29905 after 18 hrs by agar dilution method; format: functional; conditions: ATCC 29905, 18 h
# Escherichia coli [14] = test: Antibacterial activity against extended-spectrum beta-lactamase-positive Escherichia coli 12-15 after 18 hrs by agar dilution method; format: functional; conditions: 12-15, 18 h
# Klebsiella pneumoniae [15] = test: Antibacterial activity against extended-spectrum beta-lactamase-negative Klebsiella pneumoniae 7 after 18 hrs by agar dilution method; format: functional; conditions: Klebsiella pneumoniae, 7, 18 h
# Klebsiella pneumoniae [16] = test: Antibacterial activity against extended-spectrum beta-lactamase-positive Klebsiella pneumoniae ATCC 700603 after 18 hrs by agar dilution method; format: functional; conditions: Klebsiella pneumoniae, 700603, 18 h
# Klebsiella pneumoniae [17] = test: Antibacterial activity against NDM-1 positive Klebsiella pneumoniae ATCC BAA-2146 after 18 hrs by agar dilution method; format: functional; conditions: ATCC BAA-2146, 18 h
# [18] = system: Staphylococcus epidermidis; test: Antibacterial activity against methicillin-resistant Staphylococcus epidermidis 12-8 after 18 hrs by agar dilution method; format: functional
# Klebsiella pneumoniae [19] = test: Antibacterial activity against extended-spectrum beta-lactamase-negative Klebsiella pneumoniae 12-4 after 18 hrs by agar dilution method; format: functional; conditions: 12-4, 18 h
# Escherichia coli [20] = test: Antibacterial activity against extended-spectrum beta-lactamase-negative Escherichia coli ATCC 25922 after 18 hrs by agar dilution method; format: functional; conditions: ATCC 25922, 18 h
# Enterococcus faecium [21] = test: Antibacterial activity against vancomycin-resistant Enterococcus faecium ATCC 700221 after 18 hrs by agar dilution method; format: functional
# Serratia marcescens = test: Antibacterial activity against Serratia marcescens ATCC 21074 after 18 hrs by agar dilution method; format: functional; conditions: ATCC 21074, 18 h
# HeLa = test: Cytotoxicity against human HeLa cells after 48 hrs by SRB assay; format: functional, cell-based
# Method in brief: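 HeLa human cervical carcinoma cells obtained from ATCC. Cytotoxicity was read by sulforhodamine B staining following an earlier published protocol, with doxorubicin hydrochloride as positive control. Values are reported as IC50.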
Structure (SMILES),MIC (Providencia rettgeri) [µg/mL],MIC [1] [µg/mL],MIC (Candida albicans) [µg/mL],Activity (Staphylococcus aureus [2]),MIC (Enterobacter cloacae) [µg/mL],MIC (Morganella morganii) [µg/mL],MIC (Pseudomonas aeruginosa [3]) [µg/mL],Activity (Enterococcus faecalis [4]),Activity (Enterococcus faecium [5]),MIC (Proteus mirabilis) [µg/mL],MIC (Escherichia coli [6]) [µg/mL],MIC [7] [µg/mL],Activity (Staphylococcus aureus [8]),Activity (Enterococcus faecalis [9]),MIC (Pseudomonas aeruginosa [10]) [µg/mL],MIC (Klebsiella pneumoniae [11]) [µg/mL],MIC (Klebsiella aerogenes) [µg/mL],MIC (Citrobacter freundii) [µg/mL],MIC (Pseudomonas aeruginosa [12]) [µg/mL],MIC (Escherichia coli [13]) [µg/mL],also measured
CNC(=N)NCCC/C=C/CCC[C@H](C)C[C@H](C)[C@@H](O)[C@@H](C)/C=C/C=C/[C@@H](O)[C@@H](C)[C@H](O)C[C@@H](O)C[C@H](O)C[C@@H](O)C[C@H](O)[C@@H](O)C(O)C[C@@H](O)[C@@H](C)CC[C@H](O)[C@@H](C)[C@@H](O)C[C@@H](O)[C@@H](C)/C=C/[C@@H](O)[C@@H](C)C(=O)O (stereo partly specified),> 64,> 64,8 to 32,Active,> 64,> 64,> 64,Active,Active,> 64,> 64,> 64,Active,Active,> 64,> 64,> 64,> 64,> 64,> 64,MIC (Proteus vulgaris): > 64 µg/mL; MIC (Escherichia coli [14]): > 64 µg/mL; MIC (Klebsiella pneumoniae [15]): > 64 µg/mL; MIC (Klebsiella pneumoniae [16]): > 64 µg/mL; MIC (Klebsiella pneumoniae [17]): > 64 µg/mL; Activity [18]: Active; MIC (Klebsiella pneumoniae [19]): > 64 µg/mL; MIC (Escherichia coli [20]): > 64 µg/mL; Activity (Enterococcus faecium [21]): Active; MIC (Serratia marcescens): > 64 µg/mL; IC50 (HeLa): > 10 µM
CNC(=N)NCCC/C=C/CCC[C@H](C)C[C@H](C)[C@H]1OC(=O)[C@H](C)[C@H](O)/C=C/[C@H](C)[C@H](O)C[C@H](O)[C@H](C)[C@@H](O)CC[C@H](C)[C@H](O)C[C@]2(OC)O[C@H](C[C@@H](OC(=O)CC(=O)O)C[C@H](O)C[C@@H](O)[C@H](C)[C@H](O)/C=C/C=C/[C@@H]1C)C[C@H](O)[C@H]2O,> 64,> 64,8 to 32,Active,> 64,> 64,> 64,Active,Active,> 64,> 64,> 64,Active,Active,> 64,> 64,> 64,> 64,> 64,> 64,MIC (Proteus vulgaris): > 64 µg/mL; MIC (Escherichia coli [14]): > 64 µg/mL; MIC (Klebsiella pneumoniae [15]): > 64 µg/mL; MIC (Klebsiella pneumoniae [16]): > 64 µg/mL; MIC (Klebsiella pneumoniae [17]): > 64 µg/mL; Activity [18]: Active; MIC (Klebsiella pneumoniae [19]): > 64 µg/mL; MIC (Escherichia coli [20]): > 64 µg/mL; Activity (Enterococcus faecium [21]): Active; MIC (Serratia marcescens): > 64 µg/mL; IC50 (HeLa): 3 to 9 µM
CNC(=N)NCCC/C=C/CCC[C@H](C)C[C@H](C)[C@H]1OC(=O)[C@H](C)[C@H](O)/C=C/[C@H](C)[C@H](O)C[C@H](O)[C@H](C)[C@@H](O)CC[C@H](C)[C@H](O)C[C@]2(O)O[C@H](C[C@@H](OC(=O)CC(=O)O)C[C@H](O)C[C@@H](O)[C@H](C)[C@H](O)/C=C/C=C/[C@@H]1C)C[C@H](OC(=O)CC(=O)O)[C@H]2O,> 64,> 64,8 to 32,Active,> 64,> 64,> 64,Active,Active,> 64,> 64,> 64,Active,Active,> 64,> 64,> 64,> 64,> 64,> 64,MIC (Proteus vulgaris): > 64 µg/mL; MIC (Escherichia coli [14]): > 64 µg/mL; MIC (Klebsiella pneumoniae [15]): > 64 µg/mL; MIC (Klebsiella pneumoniae [16]): > 64 µg/mL; MIC (Klebsiella pneumoniae [17]): > 64 µg/mL; Activity [18]: Active; MIC (Klebsiella pneumoniae [19]): > 64 µg/mL; MIC (Escherichia coli [20]): > 64 µg/mL; Activity (Enterococcus faecium [21]): Active; MIC (Serratia marcescens): > 64 µg/mL; IC50 (HeLa): 3 to 9 µM
CNC(=N)NCCC/C=C/CCC[C@H](C)C[C@H](C)[C@H]1OC(=O)[C@H](C)[C@H](O)/C=C/[C@H](C)[C@H](O)C[C@H](O)[C@H](C)[C@@H](O)CC[C@H](C)[C@H](OC(=O)CC(=O)O)C[C@]2(O)O[C@H](C[C@@H](OC(=O)CC(=O)O)C[C@H](O)C[C@@H](O)[C@H](C)[C@H](O)/C=C/C=C/[C@@H]1C)C[C@H](O)[C@H]2O,> 64,> 64,8 to 32,Active,> 64,> 64,> 64,Active,Active,> 64,> 64,> 64,Active,Active,> 64,> 64,> 64,> 64,> 64,> 64,MIC (Proteus vulgaris): > 64 µg/mL; MIC (Escherichia coli [14]): > 64 µg/mL; MIC (Klebsiella pneumoniae [15]): > 64 µg/mL; MIC (Klebsiella pneumoniae [16]): > 64 µg/mL; MIC (Klebsiella pneumoniae [17]): > 64 µg/mL; Activity [18]: Active; MIC (Klebsiella pneumoniae [19]): > 64 µg/mL; MIC (Escherichia coli [20]): > 64 µg/mL; Activity (Enterococcus faecium [21]): Active; MIC (Serratia marcescens): > 64 µg/mL; IC50 (HeLa): 3 to 9 µM
CNC(=N)NCCC/C=C/CCC[C@H](C)C[C@H](C)[C@H]1OC(=O)[C@H](C)[C@H](O)/C=C/[C@H](C)[C@H](O)C[C@H](O)[C@H](C)[C@@H](O)CC[C@H](C)[C@H](O)CC(O)[C@H](O)[C@@H](O)C[C@H](O)C[C@@H](O)C[C@H](O)C[C@@H](O)[C@H](C)[C@H](O)/C=C/C=C/[C@@H]1C (stereo partly specified),> 64,> 64,8 to 32,Active,> 64,> 64,> 64,Active,Active,> 64,> 64,> 64,Active,Active,> 64,> 64,> 64,> 64,> 64,> 64,MIC (Proteus vulgaris): > 64 µg/mL; MIC (Escherichia coli [14]): > 64 µg/mL; MIC (Klebsiella pneumoniae [15]): > 64 µg/mL; MIC (Klebsiella pneumoniae [16]): > 64 µg/mL; MIC (Klebsiella pneumoniae [17]): > 64 µg/mL; Activity [18]: Active; MIC (Klebsiella pneumoniae [19]): > 64 µg/mL; MIC (Escherichia coli [20]): > 64 µg/mL; Activity (Enterococcus faecium [21]): Active; MIC (Serratia marcescens): > 64 µg/mL; IC50 (HeLa): > 10 µM
CNC(=N)NCCC/C=C/CCC[C@H](C)C[C@H](C)[C@H]1OC(=O)[C@H](C)[C@H](O)/C=C/[C@H](C)[C@H](O)C[C@H](O)[C@H](C)[C@@H](O)CC[C@H](C)[C@H](O)C[C@]2(O)O[C@H](C[C@@H](O)C[C@H](OC(=O)CC(=O)O)C[C@@H](O)[C@H](C)[C@H](O)/C=C/C=C/[C@@H]1C)C[C@H](OC(=O)CC(=O)O)[C@H]2O,> 64,> 64,8 to 32,Active,> 64,> 64,> 64,Active,Active,> 64,> 64,> 64,Active,Active,> 64,> 64,> 64,> 64,> 64,> 64,MIC (Proteus vulgaris): > 64 µg/mL; MIC (Escherichia coli [14]): > 64 µg/mL; MIC (Klebsiella pneumoniae [15]): > 64 µg/mL; MIC (Klebsiella pneumoniae [16]): > 64 µg/mL; MIC (Klebsiella pneumoniae [17]): > 64 µg/mL; Activity [18]: Active; MIC (Klebsiella pneumoniae [19]): > 64 µg/mL; MIC (Escherichia coli [20]): > 64 µg/mL; Activity (Enterococcus faecium [21]): Active; MIC (Serratia marcescens): > 64 µg/mL; IC50 (HeLa): > 10 µM
